From PubChem
In the library only some 1.8% were active in any assay of this set; here they are far more common.
EBI2 antag: blocks human EBI2 receptor beta-arrestin signaling; 360,000 compounds, 0.81% hits; EBI2 beta-arrestin recruitment, luminescence, 7a,25-OHC stimulated; inhibition, % at 5 µM; P32249; in the data active means inhibition above about 38%;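 further: enzyme fragment complementation signal reports receptor beta-arrestin coupling in cells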
CCR6 antag: CCR6 (human) receptor antagonism; P51684; CHO-K1 CCR6 PathHunter beta-arrestin, luminescence, CCL20-stimulated; inhibition, % at 20 µM; 340,000 compounds, 0.49% hits; AID 493098;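 active means compounds whose inhibition of the agonist-driven luminescence signal at 20 µM reaches about 50%, limit read from the data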;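 further: cells stimulated with CCL20 at 14 nM final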
CXCR6 inh: CXCR6 (human) receptor inhibition. O00574. CHO-K1 PathHunter CXCR6 beta-arrestin, luminescence. inhibition, % at 20 µM. 360,000 compounds, 0.36% hits. AID 602244; in the data active means inhibition above about 34%, passing the limit was not always enough;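 further: antagonist mode with CXCL16 agonist at 10 nM final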
APJ antag: blocks the human apelin receptor APJ; AID 2521; inhibition, % at 20 µM; 330,000 compounds, 0.32% hits; CHO-K1 APJ beta-arrestin complementation, luminescence; P35414;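 active means inhibition above about 40% at 20 µM, limit read from the data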;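 further: cells challenged with 10 nM apelin-13 agonist together with compound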
Target sequence (P35414 whole entry, looked up): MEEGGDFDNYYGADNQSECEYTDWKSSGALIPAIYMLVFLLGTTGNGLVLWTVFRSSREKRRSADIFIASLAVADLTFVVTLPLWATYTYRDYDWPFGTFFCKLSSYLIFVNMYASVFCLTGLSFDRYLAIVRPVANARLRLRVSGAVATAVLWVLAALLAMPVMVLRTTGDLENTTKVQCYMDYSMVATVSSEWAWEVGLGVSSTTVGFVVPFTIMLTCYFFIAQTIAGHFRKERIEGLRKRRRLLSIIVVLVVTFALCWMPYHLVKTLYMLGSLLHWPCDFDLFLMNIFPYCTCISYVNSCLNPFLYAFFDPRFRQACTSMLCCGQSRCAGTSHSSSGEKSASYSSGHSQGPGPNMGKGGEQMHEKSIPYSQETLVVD
APJ agonist: activates the human apelin receptor APJ; P35414; CHO-K1 APJ PathHunter beta-arrestin, luminescence; 0% DMSO wells, 100% apelin; activation, % at 20 µM; 330,000 compounds, 0.11% hits; AID 2520;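 active means activation more than six SD over the plate average, tested at 20 µM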
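Assay system: CHO-K1 cells stably expressing ProLink-tagged human APJ and arrestin–beta-gal acceptor. Compound dosing: 20 µM single point, 1% DMSO. Times: 16-18 h seeding, 90 min dark compound exposure, 60 min detection. Detection: beta-gal luminescence. Evaluation: APJ–arrestin association signal. Controls: negative DMSO alone, positive Apelin-13 at 10 nM.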
B2AR ag: human beta-2 adrenergic receptor agonism by FAP; P07550; Am2.2-beta2AR cells, FAP receptor internalization, flow cytometry; response, % (test concentration not listed); 340,000 compounds, 0.43% hits; AID 504454;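 active means response above a set limit, near 3 SD of response in nonfluorescent compounds, cut at about 42% in these data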
APJ ag conf: confirmation of human APJ apelin receptor agonists | CHO-K1 APJ PathHunter beta-arrestin, luminescence | activation, % at 20 µM | shares compounds with APJ agonist | 310 compounds, 10% hits;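 active means activation above 40%, taking the highest of four retests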
Hits are given with their value; . = inactive; / = no result shown.

SMILES	EBI2 antag	CCR6 antag	CXCR6 inh	APJ antag	APJ agonist	B2AR ag	others
COc1ccc(C)cc1N=Nc1ccc(O)c2ncccc12	.	.	.	/	/	.
C[C@H](NC(=O)[C@@H]1CCCN1C(=O)[C@@H]1CCCN1C(=O)OC(C)(C)C)c1ccccc1	.	/	.	/	/	/
Cc1ccc(NC(=O)CSc2nnnn2C2CC2)cc1S(=O)(=O)N1CCOCC1	.	.	.	.	.	.
CCOC(=O)CS(=O)(=O)c1nc(-c2ccc(F)cc2)cc(C(F)(F)F)n1	60	52	67	.	.	104
C[C@H](NC(=O)c1[nH]cnc1C(=O)Nc1ccc(CNC(=O)OC(C)(C)C)cc1)C(=O)OCc1ccccc1	.	.	.	.	.	48
O=C1CCC(C(=O)N2CCSCC2)CN1CCc1ccccc1 (configuration not stated)	.	.	.	.	.	.
COc1cc(NC(=O)c2ccccc2)ccc1NC(=O)c1cc2ccccc2o1	.	.	.	.	17	.	APJ ag conf=.
O=C1NN(c2ccc(Cl)cc2)C(=O)/C1=C\c1ccc(-c2cccc(C(=O)O)c2)o1	.	.	.	/	/	.
O=C(Nc1cc(Cl)ccc1N1CCOCC1)c1ccc(Br)o1	.	.	.	.	.	.
COc1ccc(C(=O)/C=C/C(=O)N(CC(=O)NC2CCCCC2)Cc2ccc(F)cc2)c(O)c1	.	97.5	59.7	/	/	123.3
CC(=O)OCC(C)n1[nH]c2ccccc2c1=O (configuration not stated)	.	/	.	/	/	/
C=CCOC(=O)Nc1nc(CCNC(=O)OC(C)(C)C)c(C(=O)O)s1	.	/	/	/	/	/
O=C(Cn1c(NCCO)nc2ccccc21)Nc1ccc2c(c1)OCCCO2	.	.	.	.	.	.
Cc1ccc(C2C3CN(C(C)C)CC=C3C(C#N)=C(N)C2(C#N)C#N)cc1 (configuration not stated)	.	60	53	.	.	.
CC(=NNc1ccc2ccccc2n1)c1ccccc1O	.	/	56	/	/	.
CC(C)Oc1ccc2ccccc2c1CNC[C@H]1O[C@@H](n2ccc(N)nc2=O)[C@H](O)[C@@H]1O	.	/	.	/	/	/
O=C(/C=C/c1ccco1)NC(=S)Nc1ccc(N2CCCC2)cc1	.	.	.	.	.	43.6
COc1cc(/C=C/C(=O)O)ccc1O	.	.	.	.	.	.
O=c1cc(-c2c(F)c(F)c(F)c(F)c2F)oc2c(F)c(F)c(F)c(F)c12	/	/	/	52	.	/
N#CCCN1CCCc2cc(N=Nc3ccc(C(F)(F)F)cc3)ccc21	55.9	.	.	.	.	.
Cc1ccc(C)c(S(=O)(=O)N2CCCCC2CCNC(=O)C(=O)NC2CCCC2)c1 (configuration not stated)	.	.	.	.	.	.
Oc1ccc2ccccc2c1N=Nc1ccccc1F	.	.	.	.	.	.
O=C1/C(=C/c2ccc(O)cc2)SC(=S)N1CC1CCCO1 (configuration not stated)	.	.	.	49.0	.	.
CCN(CC)c1ccc(C(=O)NNC(=O)CCNC(=O)c2ccccc2)cc1	.	.	.	.	.	.
CCCOc1ccc(C(=O)NNC(=S)NC(=O)c2ccco2)cc1	.	70.0	.	.	.	.
SMILES	EBI2 antag	CCR6 antag	CXCR6 inh	APJ antag	APJ agonist	B2AR ag	others
COc1cc2oc3ccc(C#Cc4ccc(N)cc4)cc3c(=O)c2cc1OC	.	.	.	/	/	.
CCCCC(=O)O[C@H]1CC[C@H]2[C@@H]3CCc4cc(O)ccc4[C@H]3CC[C@]12C	.	.	.	.	.	42.6
Cc1cc(C)c2nc(C)cc(N/N=C/c3ccc(O)cc3)c2c1	.	.	.	.	42	.	APJ ag conf=.
CCc1ccc(C2C(C#N)=C(N)C(C#N)(C#N)C3=CCC(C(C)(C)C)CC32)cc1 (configuration not stated)	.	68	42	.	.	.
Fc1cccc(NC(=S)NNc2c3ccccc3nc3ccccc23)c1	.	55.8	.	/	/	.
O=C1CSC(=S)N1/N=C/c1cc(Br)c(O)c(Br)c1	.	.	.	/	/	.
Fc1ccccc1NC(=S)N1CCN(C/C=C/c2ccccc2)CC1	.	.	.	.	.	56.1
COC(=O)c1sccc1S(=O)(=O)N1CCCC(N(C)CCc2ccccn2)C1 (configuration not stated)	.	.	.	.	.	.
Cc1ccc2nc(C)c(CN3CCN(c4ccc([N+](=O)[O-])cc4Cl)CC3)n2c1	47	/	.	.	.	.
CC(NC(=O)Oc1cccc2ccccc12)c1ccccc1 (configuration not stated)	.	.	.	/	/	.
O=C(NCNC(=O)c1ccccc1)c1ccccc1	.	.	.	.	.	63
C/C(=N\Nc1nc2ccccc2nc1C)c1ccccc1O	.	.	.	.	.	.
CCOC(=O)/C(=C\c1cccnc1)C(=O)c1cc(C(C)=O)c(Nc2ccccc2)s1	81	100	93	69	.	104
CCCCNc1c(-c2ccc(-c3ccc(OC)cc3)c(OC)c2)nc2ccccn12	54.1	.	.	.	.	46.4
N#CC(=C1C=C(Br)C(=NO)C=C1Cl)c1cccc2ccccc12	.	/	39.9	/	/	/
O=C(c1ccc(Cl)cc1)N1CCC(C(=O)N2CCN(c3ncccn3)CC2)CC1	48.0	.	.	.	.	.
N=C1C=CC(=C(c2ccc(N)cc2)c2ccc(N)cc2)C=C1	.	51	.	/	/	.
CC1(C)CCc2cc(S(=O)(=O)N3CCN(S(=O)(=O)c4c(F)cccc4F)CC3)ccc2O1	.	.	.	.	.	.
Cc1cccc(Nc2nc(-c3sc(C)nc3C)cs2)c1	57	.	.	.	.	.
Cc1cc(=O)oc2ccc(OCC(=O)N(Cc3ccc(F)cc3)Cc3ccco3)cc12	.	.	.	.	.	61
CN1OC[C@@H]2CN(C(=S)NCCc3ccccc3)[C@H](c3ccc(N4CCCCC4)cc3)C[C@@H]21	.	/	.	/	/	/
c1ccc(-c2nc(N3CCCCCC3)nc(-n3ccnc3)n2)cc1	.	.	.	.	26	.	APJ ag conf=.
COc1cc([N+](=O)[O-])cc(/C=C2/SC(=S)N(Cc3ccccc3)C2=O)c1O	.	.	.	/	/	.
O=C(Nc1cccc(S(=O)(=O)N2CCCC2)c1)[C@@H]1O[C@H](CO)[C@@H](O)[C@H]1O	.	/	.	/	/	/
C/C(CCC12CC3CC(CC(C3)C1)C2)=N\NC(N)=S	.	57.1	.	.	.	.
CCn1nc([N+](=O)[O-])c(C(C#N)c2nc3cc(C(F)(F)F)ccc3s2)c(Cl)c1=O (configuration not stated)	.	52.3	.	55.6	.	.
